ChEMBL document CHEMBL4049424, “Hydroxypyridinone and 5-Aminolaevulinic Acid Conjugates for Photodynamic Therapy” (J Med Chem, 2017)

Assays:
[1] = tested on: MCF7; assay: Phototoxicity in human MCF7 cells assessed as reduction in cell viability preincubated for 4 hrs followed by irradiation with blue light at 2.5 J/cm2 and subsequent incubation for 18 hrs measured after 24 hrs post treatment by MTT assay; assay type: functional; settings: for CC50: MCF7, light or radiation study, read-out: LD50 (the source's name)
Procedure, shortened: (§1)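 Cells seeded ~5 × 10^4 per well, grown 48 h, washed with PBS, then 4 h with compound (five concentrations within 1–100 μM, triplicate, three untreated control wells per plate). Irradiated with blue light, peak ~420 nm, 2.5 J/cm². Medium replaced, cells kept a further 18 h. MTT read at A570 24 h after treatment; survival expressed as percentage of control. LD50 taken from two sets of experiments.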

[2] = Drug metabolism in human doxorubicin resistant MCF7/R cells assessed as formation of protoporphyrin 9 at 1 to 100 uM after 6 hrs by fluorescence spectrometer relative to ALA; assay type: ADME, cell-based; settings: mcf7r
Procedure, shortened: (§2)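 MCF-7R monolayers exposed 6 h at 37 °C to ALA, conjugates or ALA hexyl/octyl esters at 1–100 μM in serum-free medium. PpIX emission at 635 nm (405 nm excitation; spectra 600–750 nm) read in wells. Untreated controls subtracted; mean of triplicates in arbitrary units.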

[3] = Drug metabolism in human KB cells assessed as formation of protoporphyrin 9 preincubated for 2 hrs followed by compound washout measured after 24 hrs by HPLC-based fluorescence analysis; assay type: ADME, cell-based
Procedure, shortened: (§3)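 Cells given ALA or conjugate for 2 h at 37 °C, then fresh medium without compound. At 24 h, lysed in CelLytic (15 min, room temperature), scraped and spun 1800g for 10 min. Supernatant PpIX read by fluorescence at 405/635 nm and normalised per mg protein (BCA). Untreated blanks subtracted.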

[4] = tested on: KB; assay: Phototoxicity in human KB cells assessed as reduction in cell viability preincubated for 4 hrs followed by irradiation with blue light at 2.5 J/cm2 and subsequent incubation for 18 hrs measured after 24 hrs post treatment by MTT assay; assay type: functional; settings: for CC50: light or radiation study, read-out: LD50 (the source's name); procedure, shortened: as §1
[5] = Drug metabolism in human doxorubicin resistant MCF7/R cells assessed as formation of protoporphyrin 9 preincubated for 2 hrs followed by compound washout measured after 24 hrs by HPLC-based fluorescence analysis; assay type: ADME, cell-based; settings: mcf7r; procedure, shortened: as §3
[6] = tested on: MCF7R; assay: Phototoxicity in human doxorubicin resistant MCF7/R cells assessed as reduction in cell viability preincubated for 4 hrs followed by irradiation with blue light at 2.5 J/cm2 and subsequent incubation for 18 hrs measured after 24 hrs post treatment by MTT assay; assay type: functional; settings: for CC50: light or radiation study, read-out: LD50 (the source's name); procedure, shortened: as §1
[7] = tested on: KB; assay: Dark toxicity against human KB cells at 200 uM preincubated for 4 hrs followed by compound washout measured after 24 hrs by MTT assay; assay type: cell-based
Procedure, shortened: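 Dark toxicity in KB cells: 200 μM compound for 4 h with no light, removed, cells kept 24 h. Viability by MTT (2 h, A570 after DMSO solubilisation), given as % of untreated controls. Triplicate.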

[8] = tested on: KB; assay: Dark toxicity against human KB cells assessed as cell survival at 100 uM after 24 hrs by MTT assay; assay type: cell-based
[9] = tested on: KB; assay: Phototoxicity in human KB cells assessed as cell survival at 10 uM preincubated for 4 hrs followed by irradiation with blue light at 2.5 J/cm2 and subsequent incubation for 18 hrs measured after 24 hrs post treatment by MTT assay relative to control; assay type: functional; settings: light or radiation study, read-out: Survival; procedure, shortened: as §1
[10] = Prodrug conversion in human KB cells assessed as accumulation of ALA at 100 uM after 2 hrs by HPLC-based fluorescence analysis relative to ALA; assay type: ADME, cell-based
Procedure, shortened: (§4)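 KB or MCF-7R cells incubated 2 h with 100 μM ALA or conjugate, then extracted with CelLytic. Lysate ALA derivatised with acetylacetone/ethanol/water (15/45/40) plus 10% formaldehyde at 100 °C for 10 min. Analysed by C18 HPLC with fluorescence detection (excitation 370 nm, emission 460 nm) against spiked-lysate calibration. Normalised per mg protein.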

[11] = Drug metabolism in human doxorubicin resistant MCF7/R cells assessed as formation of protoporphyrin 9 after 6 hrs by fluorescence spectrometer; assay type: ADME, cell-based; settings: mcf7r; procedure, shortened: as §2
[12] = Drug metabolism in human KB cells assessed as formation of protoporphyrin 9 at 50 uM after 2 to 24 hrs by fluorescence spectrometer; assay type: ADME, cell-based
Procedure, shortened: (§5)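 KB monolayers (48 h after seeding ~5×10^4/well) washed, then given prodrug or ALA at 50 μM in serum-free medium at 37 °C. PpIX fluorescence read in wells at 2, 4, 6 and 24 h, excitation 405 nm, emission 635 nm. Untreated wells subtracted for autofluorescence; mean intensity in arbitrary units, triplicate.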

[13] = Drug metabolism in human KB cells assessed as protoporphyrin 9 formation at 500 uM preincubated for 1 hr at 4 degC followed by compound washout and subsequent incubation for 4 hrs at 37 degC by fluorescence spectrometer; assay type: ADME, cell-based
Procedure, shortened: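 KB cells exposed 1 h to 500 μM prodrug in clear medium at either 4 °C or 37 °C, plates foil-wrapped. Compound then removed, PBS rinse, fresh medium, both plates 4 h at 37 °C. PpIX read in wells at 405/635 nm after subtracting untreated wells.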

[14] = Drug metabolism in human doxorubicin resistant MCF7/R cells assessed as formation of protoporphyrin 9 at 50 uM after 6 hrs by fluorescence spectrometer; assay type: ADME, cell-based; settings: mcf7r
Procedure, shortened: (§6)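 MCF-7 or MCF-7R cells incubated 6 h at 37 °C with 50 μM conjugate, or with 50 μM ALA and HPO as a 1:1 mixture, in serum-free medium. PpIX fluorescence read in wells at 405/635 nm, untreated-well values subtracted, triplicate.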

[15] = Drug metabolism in human doxorubicin resistant MCF7/R cells assessed as formation of protoporphyrin 9 at 1 to 100 uM after 6 hrs by fluorescence spectrometer; assay type: ADME, cell-based; settings: mcf7r
Procedure, shortened: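 Cells seeded ~5 × 10^4 per well and grown 48 h, washed with PBS. Then 6 h at 37 °C with 1–100 μM prodrug in serum-free medium. PpIX fluorescence read with excitation 405 nm and emission 635 nm (scan 600–750 nm, 515 nm long-pass filter). Values are mean intensity in arbitrary units after subtracting no-prodrug control wells. Triplicate.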

[16] = Drug metabolism in human KB cells assessed as formation of protoporphyrin 9 at 50 uM after 24 hrs by fluorescence spectrometer relative to ALA; assay type: ADME, cell-based; procedure, shortened: as §5
[17] = Drug metabolism in human MCF7 cells assessed as formation of protoporphyrin 9 at 50 uM after 6 hrs by fluorescence spectrometer; assay type: ADME, cell-based; settings: mcf7, 6 h; procedure, shortened: as §6
[18] = Drug metabolism in human MCF7 cells assessed as formation of protoporphyrin 9 preincubated for 2 hrs followed by compound washout measured after 24 hrs by HPLC-based fluorescence analysis; assay type: ADME, cell-based; settings: mcf7, 24 h; procedure, shortened: as §3
[19] = Drug metabolism in human KB cells assessed as formation of protoporphyrin 9 at 100 uM after 6 to 24 hrs by fluorescence spectrometer; assay type: ADME, cell-based
Procedure, shortened: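 Time course in KB cells at 37 °C after 100 μM conjugate, ALA, or 1:1 ALA + HPO mixture in serum-free medium. Well PpIX fluorescence read at 405 nm excitation / 635 nm emission, control autofluorescence subtracted, triplicate means.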

[20] = Prodrug conversion in human doxorubicin resistant MCF7/R cells assessed as accumulation of ALA at 100 uM after 2 hrs by HPLC-based fluorescence analysis relative to ALA; assay type: ADME, cell-based; settings: mcf7r; procedure, shortened: as §4
[21] = Drug metabolism in human doxorubicin resistant MCF7/R cells assessed as formation of protoporphyrin 9 at 100 uM after 6 hrs by fluorescence spectrometer; assay type: ADME, cell-based; settings: mcf7r; procedure, shortened: as §2

## CC(O)c1c(O)c(=O)ccn1CCCCCCOC(=O)CCC(=O)CN.Cl (configuration not stated)
[1]
  Activity: Dose-dependent effect
  CC50: 16.6 µM
[2]
  fold change (FC): > 10
[3]
  Drug metabolism: Metabolite_Detected
[4]
  Activity: Dose-dependent effect
  CC50: 24.1 µM
[5]
  Drug metabolism: Metabolite_Detected
[6]
  Activity: Dose-dependent effect
  CC50: 8.4 µM
[7]
  Activity: Non-Toxic
[8]
  Activity: Non-Toxic

## CCc1c(O)c(=O)ccn1CCCCCCCCCCOC(=O)CCC(=O)CN.Cl
[9]
  viability at 10 µM: < 6%
[1]
  Activity: Dose-dependent effect
  CC50: 8.1 µM
[10]
  fold change (FC): 8
[11]
  Drug metabolism: Dose-dependent effect
[12]
  Drug metabolism: Metabolite_Detected
[3]
  Drug metabolism: Metabolite_Detected
[13]
  Drug metabolism: Metabolite_Detected
[14]
  Drug metabolism: Metabolite_Detected
[4]
  Activity: Dose-dependent effect
  CC50: 2.3 µM
[15]
  Flu intensity: 2 to 25 a.u.
[16]
  fold change (FC): 10.2
[5]
  Drug metabolism: Metabolite_Detected
[6]
  Activity: Dose-dependent effect
  CC50: 3.9 µM
[17]
  Drug metabolism: Metabolite_Detected
[7]
  Activity: Non-Toxic
[18]
  Drug metabolism: Metabolite_Detected
[19]
  Drug metabolism: Metabolite_Detected
[8]
  Activity: Non-Toxic
[20]
  fold change (FC): 8

## CCc1c(O)c(=O)ccn1CCCCCCOC(=O)CCC(=O)CN.Cl
[1]
  Activity: Dose-dependent effect
  CC50: 13.4 µM
[2]
  fold change (FC): > 15
[11]
  Drug metabolism: Dose-dependent effect
[3]
  Drug metabolism: Metabolite_Detected
[13]
  Drug metabolism: Metabolite_Detected
[14]
  Drug metabolism: Metabolite_Detected
[4]
  Activity: Dose-dependent effect
  CC50: 5.2 µM
[15]
  Flu intensity: 2 to 25 a.u.
[5]
  Drug metabolism: Metabolite_Detected
[6]
  Activity: Dose-dependent effect
  CC50: 8.1 µM
[17]
  Drug metabolism: Metabolite_Detected
[7]
  Activity: Non-Toxic
[18]
  Drug metabolism: Metabolite_Detected
[19]
  Drug metabolism: Metabolite_Detected
[8]
  Activity: Non-Toxic

## CCc1c(O)c(=O)ccn1CCOC(=O)CCC(=O)CN.Cl
[1]
  Activity: Dose-dependent effect
  CC50: 124 µM
[4]
  Activity: Dose-dependent effect
  CC50: 115 µM
[6]
  Activity: Dose-dependent effect
  CC50: 122 µM
[7]
  Activity: Non-Toxic
[21]
  Drug metabolism: Metabolite_Notdetected
[18]
  Drug metabolism: Metabolite_Detected
[8]
  Activity: Non-Toxic

## CCc1c(O)c(=O)ccn1CCCCOC(=O)CCC(=O)CN.Cl
[1]
  Activity: Dose-dependent effect
  CC50: 76.5 µM
[11]
  Drug metabolism: Dose-dependent effect
[13]
  Drug metabolism: Metabolite_Detected
[4]
  Activity: Dose-dependent effect
  CC50: 65.1 µM
[15]
  Flu intensity: 2 to 25 a.u.
[6]
  Activity: Dose-dependent effect
  CC50: 61.2 µM
[7]
  Activity: Non-Toxic
[18]
  Drug metabolism: Metabolite_Detected
[8]
  Activity: Non-Toxic

## CCc1c(O)c(=O)ccn1CCCCCCCCCCCCOC(=O)CCC(=O)CN.Cl
[9]
  viability at 10 µM: < 6%
[1]
  Activity: Dose-dependent effect
  CC50: 12.9 µM
[11]
  Drug metabolism: Dose-dependent effect
[12]
  Drug metabolism: Metabolite_Detected
[3]
  Drug metabolism: Metabolite_Detected
[13]
  Drug metabolism: Metabolite_Detected
[14]
  Drug metabolism: Metabolite_Detected
[4]
  Activity: Dose-dependent effect
  CC50: 2.5 µM
[15]
  Flu intensity: 2 to 25 a.u.
[16]
  fold change (FC): 9.2
[5]
  Drug metabolism: Metabolite_Detected
[6]
  Activity: Dose-dependent effect
  CC50: 5.5 µM
[17]
  Drug metabolism: Metabolite_Detected
[7]
  Activity: Non-Toxic
[18]
  Drug metabolism: Metabolite_Detected
[19]
  Drug metabolism: Metabolite_Detected
[8]
  Activity: Non-Toxic

## CNC(=O)c1c(O)c(=O)ccn1CCCCCCOC(=O)CCC(=O)CN.Cl
[1]
  Activity: Dose-dependent effect
  CC50: 113 µM
[4]
  Activity: Dose-dependent effect
  CC50: 108 µM
[15]
  Drug metabolism: Metabolite_Notdetected
[6]
  Activity: Dose-dependent effect
  CC50: 104 µM
[7]
  Activity: Non-Toxic
[8]
  Activity: Non-Toxic
